TPT1 inh: Candida albicans TPT1 enzyme inhibitors, primary screen, biochemical, fluorescence polarization. recombinant caTPT1, FP RNA substrate dephosphorylation. inhibition, % at 5 µM. 300,000 compounds, 0.81% hits;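 active = inhibition above the mean of all tested compounds plus 3 SD, set per screening campaign, cut at about 24% in these data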;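 also: plate controls were DMSO alone for no effect and ferristatin control at 100 nM for full effect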
HNF4A DNA FP: change in binding of human HNF4A to DNA, primary screen, biochemical, fluorescence polarization, FITC-DNA | 1 h | activity change, % at 10 µM | 360,000 compounds, 0.3% hits | AID 1224865, 2016; in the data active = activity change above about 30%, passing the limit was not always enough
Target sequence (P41235 whole entry, looked up): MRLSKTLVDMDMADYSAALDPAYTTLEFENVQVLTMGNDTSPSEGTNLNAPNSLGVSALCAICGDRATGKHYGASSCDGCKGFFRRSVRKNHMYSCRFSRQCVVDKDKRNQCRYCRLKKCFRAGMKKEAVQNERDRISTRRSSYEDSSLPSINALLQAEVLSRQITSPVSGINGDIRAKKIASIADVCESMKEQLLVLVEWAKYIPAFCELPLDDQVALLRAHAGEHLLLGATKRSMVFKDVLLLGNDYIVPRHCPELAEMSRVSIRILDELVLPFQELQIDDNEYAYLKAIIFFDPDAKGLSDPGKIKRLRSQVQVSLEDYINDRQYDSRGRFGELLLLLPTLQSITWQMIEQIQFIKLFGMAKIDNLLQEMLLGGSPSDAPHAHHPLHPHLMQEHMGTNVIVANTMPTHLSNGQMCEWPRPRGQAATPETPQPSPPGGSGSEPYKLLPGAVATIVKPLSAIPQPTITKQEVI
CSN deneddyl inh: inhibitors of CSN-mediated cullin deneddylation, primary screen, biochemical, fluorescence polarization, uHTS; 360,000 compounds, 0.38% hits; COP9 signalosome complex subunit 5 (Homo sapiens), Q92905; AID 651999, 2013; inhibition, % at 12.5 µM; Purified CSN, SCF-Nedd8-OG deneddylation;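 active = pattern-corrected inhibition above about 35%, with an unprinted fluorescence ratio check between 0.5 and 1.5, limit read from the data, passing the limit was not always enough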;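 also: 0% = enzyme with substrate and 100% = substrate without enzyme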
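Assay system: HEK293T-derived human Csn5 enzyme; quantity: 0.24 nM enzyme; medium: Tris/NaCl/DTT buffer, pH 7.5; also added: substrate SCFSkp2-Nedd8OG, 10 nM; doses: 12.5 µM compound; schedule: 90 min reaction at room temperature; signal: FP; read-out: % inhibition of substrate cleavage by Csn5; benchmarks: substrate-only high control, full reaction low control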
Rpn11 block: Rpn11 (PSMD14) deubiquitinase inhibitors, primary screen, biochemical, fluorescence polarization, uHTS; 26S proteasome non-ATPase regulatory subunit 14 (Homo sapiens), O00487; human 26S proteasome, Ub4-pepOG fluorescence polarization; 20S core pre-blocked with epoxomicin; inhibition, % at 20 µM; 360,000 compounds, 0.59% hits; AID 588493, 2011;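 active = inhibition at 20 µM, scaled to each plate's controls, above about 33%, limit read from the data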
caTPT1 confirm: Candida albicans TPT1 inhibitors, confirmation, biochemical, fluorescence polarization, triplicate; shares compounds with TPT1 inh; AID 2149, 2009; 2,400 compounds, 74% hits; recombinant caTPT1, RNase T1 coupled; inhibition, % at 5 µM;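 active = inhibition above the primary screen limit, the mean inhibition of all tested compounds plus 3 SD, cut at about 25% in these data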
RNase T1 counter: RNase T1 inhibitors, counter-screen for TPT1 inhibitor project, biochemical, fluorescence polarization. 2,400 compounds, 83% hits. inhibition, % at 5 µM. shares compounds with TPT1 inh. RNase T1 cleavage, 1536-well. AID 2153, 2009;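 active = inhibition above the solvent-only control well mean plus 3 SD, limit set per screening run, cut at about 23% in these data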;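 also: plate controls were DMSO wells with enzyme for no effect and wells without RNase T1 for full effect; inhibitors block cleavage so intact labeled substrate keeps polarization high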
Target sequence (P00651 whole entry, looked up): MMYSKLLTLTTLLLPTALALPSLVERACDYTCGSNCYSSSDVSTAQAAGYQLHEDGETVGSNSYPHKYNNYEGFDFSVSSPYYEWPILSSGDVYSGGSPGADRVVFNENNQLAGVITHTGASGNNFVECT
Numbers without * were called inactive; x = no result given. In the library only some 1.5% were active in any assay of this set; here they are far more common.

SMILES	TPT1 inh	HNF4A DNA FP	CSN deneddyl inh	Rpn11 block	caTPT1 confirm	RNase T1 counter
O=C(O)C(Cc1ccccc1)N1C(=O)/C(=C/c2cccnc2)SC1=S (centres undefined)	2.8	7.5	2.8	-44.7	x	x
c1cc2c3c(cccc3c1)C(N1CCOCC1)=N2	-9.7	-6.8	-6.1	-29.5	x	x
CCOc1ccccc1C=NNc1ccc([N+](=O)[O-])cn1	x	14.2	2.4	-1.6	x	x
COc1ccc(/C=C2\CC/C(=C\c3ccc(OC)cc3OC)C2=O)c(OC)c1	147.6*	123.6	78.9	x	148.5*	137.5*
OC(COc1ccccc1)CN1CCCCC1 (centres undefined)	x	0.5	-0.9	-3.4	x	x
COc1ccccc1OC(=O)Nc1ccc(Cl)cc1	40.6*	0.6	1.1	-4.2	4.0	5.5
CO/N=C\Cc1oc(=O)c(NC(=O)c2ccccc2)cc1C(=O)OC	7.8	1.7	-11.1	-1.8	x	x
Cc1ccc(N=Cc2sc(O)c3ccccc23)c(C)c1	117.0*	153.2	-46.0	x	79.9*	93.9*
Cc1ccsc1C1CC(=O)OC2=C1C(=O)CC(C)(C)C2 (centres undefined)	109.0*	x	x	x	5.9	10.9
CCc1ccc(C2C(C#N)=C(N)SC(N)=C2C#N)s1	90.5*	121.8	50.4	x	80.2*	88.7*
CCCN(CCC)C(=O)C(c1ccccc1)C1(O)CCCCC1 (centres undefined)	x	-2.6	1.3	1.9	x	x
CC(C(=O)N1CCN(c2ccccc2)CC1)c1ccc([N+](=O)[O-])cc1 (centres undefined)	0.1	-2.2	-0.1	-6.0	x	x
COc1cc(OC)cc(C(=O)N2CCN(C3CCC(C)CC3)CC2)c1 (centres undefined)	x	0.7	4.0	0.7	x	x
COc1ccccc1NC(=O)c1sc2nc(-c3ccco3)ccc2c1N	28.4*	20.6	16.6	42.1*	18.9	27.3*
CC1=C/C(=C\C=C(C#N)C#N)N(C)c2ccccc21	34.0*	71.3*	32.1	x	33.3*	43.1*
O=C1/C(=C/c2c[nH]c3ccccc23)CCC/C1=C\c1c[nH]c2ccccc12	50.7*	105.4	26.2	x	147.4*	136.7*
COc1cc2c(cc1OC)CN(CC(=O)Nc1ccc(S(=O)(=O)N3CCCC3)cc1)CC2	0.4	-0.5	-0.2	1.6	x	x
CCN(CC)C(=O)c1ccc(Oc2ccc([N+](=O)[O-])cc2Cl)cc1	44.0*	0.7	-0.8	2.4	4.6	7.4
CCN1C(=S)SC(=O)C1=C1C=C(C)N(CCO)C(C)=C1	37.8*	0.1	-5.0	11.4	52.6*	62.3*
CC(=O)Nc1ccc(NC(=S)NC(=O)c2cc3ccccc3o2)cc1	-3.1	-0.9	-6.5	3.1	x	x
N#CC1=C(N)SC(N)=C(C#N)C1c1c(Cl)cccc1Cl	47.4*	77.0	78.3	x	21.9	27.9*
Cc1ccsc1CNC(=O)C1(C)CCN1C(=O)C(C)C (centres undefined)	x	-0.9	-3.8	0.5	x	x
COC(=O)[C@@H]1C[C@H]2CC[C@H](O)C[C@H]2N1Cc1ccccc1OC(=O)c1cccs1	8.4	7.5	-0.3	7.7	x	x
O=C1c2cccc3c(N4CCCCC4)ccc(c23)C(=O)N1c1cccc(O)c1	75.3*	45.8	9.5	x	52.4*	60.9*
Cc1ccc(C(=O)NNC(=O)CCCN2C(=O)/C(=C/c3ccccc3Cl)SC2=S)cc1	38.5*	5.2	5.1	4.4	6.9	11.9
SMILES	TPT1 inh	HNF4A DNA FP	CSN deneddyl inh	Rpn11 block	caTPT1 confirm	RNase T1 counter
COc1ccc(C2OCC(C)([N+](=O)[O-])CO2)cc1 (centres undefined)	x	4.0	1.4	6.8	x	x
COCCCN1C(=O)C(CC(=O)NC(c2ccccc2)c2ccccc2)CC(C(=O)N(C(C)C)C(C)C)=C1C (centres undefined)	x	3.4	1.1	5.4	x	x
CCN1C(=O)[C@@H]2Cc3c([nH]c4ccccc34)C(c3ccc(OC)cc3)N2C1=S (some centres undefined)	64.8*	43.5*	24.3	x	48.5*	59.7*
Cc1ccc2c(c1)C(c1ccc(N3CCOCC3)cc1)=NNC(c1cccs1)=N2	-3.1	4.4	-1.0	28.9	x	x
C[C@]12c3[nH]c4cc(-c5ccco5)ccc4c3CCN1C(=O)[C@@H](CC(=O)NCc1ccco1)C[C@@H]2C(=O)N1CCCCC1	x	0.9	6.4	13.7	x	x
O=C1S/C(=C/c2ccc(N3CCOCC3)o2)C(=O)N1Cc1ccc(F)cc1	136.5*	187.1	132.0	x	163.0*	162.1*
Cc1ccc(C2C(C#N)=C(N)SC(N)=C2C#N)o1	65.9*	x	x	x	34.0*	45.9*
Cn1nc(C(C)(C)C)cc1C(=O)N1CCCCC1c1cc(C(=O)Nc2ccccc2)no1 (centres undefined)	x	-1.9	0.3	0.8	x	x
CCCC(NC(=O)c1c(C)noc1C)C12CC3CC(CC(C3)C1)C2 (centres undefined)	81.0*	0.5	2.8	3.1	24.5*	35.5*
Nc1c(-c2ccccc2)c(CSc2nc3ccccc3[nH]2)nn1-c1ccc(Cl)cc1	-1.4	-0.5	-1.9	-3.6	x	x
COc1ccccc1NC(=O)Cn1cnc2sc(C(=O)Nc3cc(OC)c(OC)c(OC)c3)c(C)c2c1=O	0.4	-0.3	0.5	-1.0	x	x
O=C(NCCN1CCCCC1)c1cccc2c1C(=O)c1ccc(N3CCCC3)cc1S2(=O)=O	x	60.5	33.3	x	x	x
Cc1ccc(N/C=C/c2onc(C)c2[N+](=O)[O-])cc1	49.0*	11.8	5.9	31.3	55.6*	68.3*
C/C(Cl)=C/CSc1nc2c(c(=O)[nH]c(=O)n2C)n1C(C)C	24.8*	-0.5	0.7	-3.4	8.8	11.2
COC(=O)[C@@H]1C[C@@H]2CC[C@@H](O)C[C@@H]2N1Cc1ccccc1OS(=O)(=O)c1ccc(C)cc1	33.6*	26.1	9.0	20.6	37.4*	47.5*
N=C1/C(=C\c2coc3ccc(O)cc3c2=O)C(=O)N=C2SC=CN12	65.5*	30.1	68.7	x	66.9*	76.3*
CCN(CC)c1ccc2cc(C(=O)NCc3ccc(F)cc3)c(=N)oc2c1	77.6*	64.6	7.3	x	109.3*	108.7*
N#C/C(=C\c1ccncc1)c1nc2ccccc2[nH]1	x	1.9	-0.7	18.4	x	x
CC(=O)NC(CC(=O)NNC(=O)c1cc2ccccc2cc1O)c1ccccc1 (centres undefined)	0.6	-0.2	-4.0	11.4	x	x
CC1=NN2C(=N)/C(=C\c3cc(C)n(-c4ccccc4)c3C)C(=O)N=C2S1	1.5	10.0	5.0	-0.5	x	x
COc1ccc(/C=C2\SC(=S)N(C(Cc3ccccc3)C(=O)O)C2=O)cc1 (centres undefined)	x	-0.2	-15.8	7.2	x	x
Cc1nn(CC(=O)c2ccc(Br)s2)c(C)c1[N+](=O)[O-]	32.6*	17.7	2.2	37.5	49.4*	62.6*

Compound activity from PubChem.
